Legend:
SK-MEL-5 [1] = experiment: Growth inhibition of human SK-MEL-5 cells assessed as cell growth at 10 uM incubated for 48 hrs by sulforhodamine B assay; assay type: functional; conditions: SK-MEL-5, 48 h, read-out: Activity
[2] = Growth inhibition of human HL-60(TB) cells assessed as cell growth at 10^-5 M incubated for 48 hrs by sulforhodamine B assay; assay type: functional; conditions: HL-60, 48 h, read-out: Activity
In short: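 Cells plated at 5,000–40,000/well according to doubling time and preincubated 24 h at 37 °C, 5% CO₂, with time-zero plates TCA-fixed. Drugs were kept as DMSO concentrates at 400× the top concentration and diluted in medium with 50 µg/ml gentamicin. Five 10-fold or ½-log dilutions were run for 48 h, followed by SRB staining and A515. Percent growth = (Ti−Tz)/(C−Tz)×100, or (Ti−Tz)/Tz×100 when Ti<Tz.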

MDA-MB-435 = experiment: Growth inhibition of human MDA-MB-435 cells assessed as cell growth at 10^-6 M incubated for 48 hrs by sulforhodamine B assay; assay type: functional; conditions: MDA-MB-435, 48 h, read-out: Activity
[3] = Growth inhibition of human HCT116 cells assessed as cell growth at 10^-6 M incubated for 48 hrs by sulforhodamine B assay; assay type: functional; conditions: HCT-116, 48 h, read-out: Activity
In short: (§1)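 Cells seeded at 5,000–40,000/well according to doubling time and preincubated 24 h at 37 °C, 5% CO2. Time-zero plates were TCA-fixed. DMSO concentrate was diluted in medium with 50 µg/ml gentamicin to give five concentrations (10-fold or ½ log steps), then exposed 48 h. Cells were TCA-fixed, stained with 0.4% SRB and read at 515 nm. Percent growth was taken against time-zero and control; GI50, TGI and LC50 derived.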

MDA-MB-231 = experiment: Growth inhibition of human MDA-MB-231 cells assessed as cell growth at 10^-5 M incubated for 48 hrs by sulforhodamine B assay; assay type: functional; conditions: MDA-MB-231, 48 h, read-out: Activity
Albumin [4] = biological target: T1, Albumin (Bos taurus, UniProt P02769); experiment: Binding affinity to bovine serum albumin assessed as enhancement in emission spectra up to 20 uM by fluorescence spectroscopic analysis relative to control; assay type: ADME; conditions: cattle, isolated protein
In short: (§2)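 Fluorescence titration of 10 µM BSA in 0.1 M phosphate buffer pH 7.4 with compound at 0–20 µM, diluted from DMSO stocks. Excitation 280 nm, slit 10 nm, 1 cm quartz cell, 300 K. Changes in the 350 nm Trp emission, new bands near 370–373 nm and isoemissive points are read against BSA alone.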

SK-MEL-5 [5] = experiment: Growth inhibition of human SK-MEL-5 cells assessed as cell growth at 10^-6 M incubated for 48 hrs by sulforhodamine B assay; assay type: functional; conditions: SK-MEL-5, 48 h, read-out: Activity
SK-MEL-28 = experiment: Growth inhibition of human SK-MEL-28 cells assessed as cell growth at 10 uM incubated for 48 hrs by sulforhodamine B assay; assay type: functional; conditions: SK-MEL-28, 48 h, read-out: Activity
[6] = Growth inhibition of human SNB19 cells assessed as cell growth at 10^-4 M incubated for 48 hrs by sulforhodamine B assay; assay type: functional; conditions: SNB-19, 48 h, read-out: Activity
[7] = Growth inhibition of human UO31 cells assessed as cell growth at 10^-7 M incubated for 48 hrs by sulforhodamine B assay; assay type: functional; conditions: UO-31, 48 h, read-out: Activity
[8] = Growth inhibition of human UO31 cells incubated for 48 hrs by sulforhodamine B assay; assay type: functional; conditions: UO-31, 48 h; for CC50: read-out: pLC50 (the source's name) (converted)
In short: (§3)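 Cells were plated at 5,000–40,000 per well according to doubling time and preincubated 24 h at 37 °C in 5% CO2; time-zero plates were then TCA-fixed. Five concentrations (10-fold or ½-log dilutions, DMSO stock) were incubated 48 h. Cells were TCA-fixed, stained with 0.4% SRB and read at 515 nm. GI50 was taken where [(Ti−Tz)/(C−Tz)]×100 = 50.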

Albumin [9] = biological target: T1, Albumin; experiment: Binding affinity to bovine serum albumin assessed as red shift in emission intensity up to 20 uM by fluorescence spectroscopic analysis relative to control; assay type: ADME; conditions: cattle, isolated protein; in short: as §2
MCF7 = experiment: Growth inhibition of human MCF7 cells assessed as cell growth at 10^-4 M incubated for 48 hrs by sulforhodamine B assay; assay type: functional; conditions: MCF7, 48 h, read-out: Activity
[10] = Growth inhibition of human Caki1 cells assessed as cell growth at 10 uM incubated for 48 hrs by sulforhodamine B assay; assay type: functional; conditions: CAKI-1, 48 h, read-out: Activity
In short: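 Primary screen at one dose (10 µM) across 60 human cancer cell lines. Readout was growth percent relative to untreated control and time-zero.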

NCI-H460 = experiment: Growth inhibition of human NCI-H460 cells assessed as cell growth at 10^-8 M incubated for 48 hrs by sulforhodamine B assay; assay type: functional; conditions: NCI-H460, 48 h, read-out: Activity
Malme-3M = experiment: Growth inhibition of human MALME-3M cells incubated for 48 hrs by sulforhodamine B assay; assay type: functional; in short: as §3
[11] = Growth inhibition of human OVCAR4 cells assessed as cell growth at 10^-5 M incubated for 48 hrs by sulforhodamine B assay; assay type: functional; conditions: OVCAR-4, 48 h, read-out: Activity
[12] = Growth inhibition of human SNB75 cells incubated for 48 hrs by sulforhodamine B assay; assay type: functional; conditions: SNB-75, 48 h; in short: as §3
[13] = Growth inhibition of human Hs 578T cells assessed as cell growth at 10 uM incubated for 48 hrs by sulforhodamine B assay; assay type: functional; conditions: read-out: Activity
[14] = Growth inhibition of human HOP92 cells assessed as cell growth at 10^-5 M incubated for 48 hrs by sulforhodamine B assay; assay type: functional; conditions: HOP-92, 48 h, read-out: Activity
[15] = Growth inhibition of human HOP92 cells assessed as cell growth at 10^-4 M incubated for 48 hrs by sulforhodamine B assay; assay type: functional; conditions: HOP-92, 48 h, read-out: Activity
[16] = Growth inhibition of human SW620 cells incubated for 48 hrs by sulforhodamine B assay; assay type: functional; conditions: SW-620, 48 h; in short: as §3
EKVX = experiment: Growth inhibition of human EKVX cells assessed as cell growth at 10^-8 M incubated for 48 hrs by sulforhodamine B assay; assay type: functional; conditions: read-out: Activity; in short: as §1
[17] = Growth inhibition of human HOP62 cells assessed as cell growth at 10^-8 M incubated for 48 hrs by sulforhodamine B assay; assay type: functional; conditions: HOP-62, 48 h, read-out: Activity
[18] = Growth inhibition of human HOP92 cells assessed as cell growth at 10^-6 M incubated for 48 hrs by sulforhodamine B assay; assay type: functional; conditions: HOP-92, 48 h, read-out: Activity
[19] = read-out: LC50 (the source's name)
[20] = read-out: pLC50 (the source's name) (converted)

T1 sequence (P02769 whole entry): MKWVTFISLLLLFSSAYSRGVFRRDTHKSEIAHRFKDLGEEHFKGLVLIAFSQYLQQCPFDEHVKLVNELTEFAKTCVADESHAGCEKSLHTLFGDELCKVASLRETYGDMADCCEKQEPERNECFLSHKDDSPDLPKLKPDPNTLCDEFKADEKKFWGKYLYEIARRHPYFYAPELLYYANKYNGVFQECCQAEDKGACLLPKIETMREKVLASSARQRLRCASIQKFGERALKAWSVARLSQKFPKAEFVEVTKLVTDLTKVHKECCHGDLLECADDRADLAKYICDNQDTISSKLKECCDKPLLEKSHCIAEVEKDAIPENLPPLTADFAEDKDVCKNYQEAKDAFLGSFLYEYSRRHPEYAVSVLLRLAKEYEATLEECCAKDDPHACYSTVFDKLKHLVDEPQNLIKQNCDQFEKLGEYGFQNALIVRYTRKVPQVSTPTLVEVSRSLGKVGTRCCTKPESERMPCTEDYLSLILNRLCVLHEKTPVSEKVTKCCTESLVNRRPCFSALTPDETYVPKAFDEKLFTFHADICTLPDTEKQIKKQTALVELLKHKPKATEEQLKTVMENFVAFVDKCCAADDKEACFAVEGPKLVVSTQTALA

## c1ccc(-c2nc(Nc3ccc(-c4nc5ccccc5[nH]4)cc3)nc(N3CCOCC3)n2)cc1
SK-MEL-5 [1]
  growth at 10 µM: -95.4%
[2]
  growth at 10 µM: -44%
MDA-MB-435
  growth at 1 µM: 96%
[3]
  growth at 1 µM: 16%
MDA-MB-231
  growth at 10 µM: -53%
Albumin [4]
  Activity: 22.78%
SK-MEL-5 [5]
  growth at 1 µM: 92%
SK-MEL-28
  growth at 10 µM: -82.8%
[6]
  growth at 100 µM: -48%
[7]
  growth at 0.1 µM: 82%
[8]
  LC50: 6.4 µM
  CC50: 6.46 µM
[8]; read-out: GI50
  GI50: 1.32 µM
[8]; read-out: TGI
  TGI: 2.91 µM
[8]; read-out: pGI50 (converted)
  GI50: 1.32 µM
[8]; read-out: pTGI (converted)
  TGI: 2.88 µM
Albumin [9]
  Activity: 20 nm
MCF7
  growth at 100 µM: -52%
[10]
  growth at 10 µM: -89.4%
NCI-H460
  growth at 0.01 µM: 103%
Malme-3M; read-out: GI50
  GI50: 2 µM
Malme-3M; [19]
  CC50: 7.42 µM
Malme-3M; read-out: TGI
  TGI: 3.85 µM
Malme-3M; read-out: pGI50 (converted)
  GI50: 2 µM
Malme-3M; [20]
  CC50: 7.41 µM
Malme-3M; read-out: pTGI (converted)
  TGI: 3.89 µM
[11]
  growth at 10 µM: -97%
[12]; read-out: GI50
  GI50: 1.64 µM
[12]; [19]
  CC50: 6.07 µM
[12]; read-out: TGI
  TGI: 3.15 µM
[12]; read-out: pGI50 (converted)
  GI50: 1.62 µM
[12]; [20]
  CC50: 6.03 µM
[12]; read-out: pTGI (converted)
  TGI: 3.16 µM
[13]
  growth at 10 µM: -39.9%
[14]
  growth at 10 µM: -75%
[15]
  growth at 100 µM: -85%
[16]; read-out: GI50
  GI50: 0.627 µM
[16]; [19]
  CC50: 5.82 µM
[16]; read-out: TGI
  TGI: 2.17 µM
[16]; read-out: pGI50 (converted)
  GI50: 0.631 µM
[16]; [20]
  CC50: 5.75 µM
[16]; read-out: pTGI (converted)
  TGI: 2.19 µM
EKVX
  growth at 0.01 µM: 92%
[17]
  growth at 0.01 µM: 92%
[18]
  growth at 1 µM: 70%

## Fc1ccc(-c2nc(Nc3ccc(-c4nc5ccccc5[nH]4)cc3)nc(N3CCOCC3)n2)cc1
SK-MEL-5 [1]
  growth at 10 µM: -90.7%
[2]
  growth at 10 µM: -27%
MDA-MB-435
  growth at 1 µM: 95%
[3]
  growth at 1 µM: 102%
MDA-MB-231
  growth at 10 µM: -35%
Albumin [4]
  Activity: 71.83%
SK-MEL-5 [5]
  growth at 1 µM: 97%
SK-MEL-28
  growth at 10 µM: -34%
[6]
  growth at 100 µM: 4%
[7]
  growth at 0.1 µM: 89%
[8]
  LC50: > 100 µM
  CC50: > 100 µM
[8]; read-out: GI50
  GI50: 2.16 µM
[8]; read-out: TGI
  TGI: 5.64 µM
[8]; read-out: pGI50 (converted)
  GI50: 2.14 µM
[8]; read-out: pTGI (converted)
  TGI: 5.62 µM
Albumin [9]
  Activity: 23 nm
MCF7
  growth at 100 µM: 1%
[10]
  growth at 10 µM: -56.6%
NCI-H460
  growth at 0.01 µM: 104%
Malme-3M; read-out: GI50
  GI50: 2.05 µM
Malme-3M; [19]
  CC50: 7.63 µM
Malme-3M; read-out: TGI
  TGI: 3.95 µM
Malme-3M; read-out: pGI50 (converted)
  GI50: 2.04 µM
Malme-3M; [20]
  CC50: 7.59 µM
Malme-3M; read-out: pTGI (converted)
  TGI: 3.98 µM
[11]
  growth at 10 µM: 3%
[12]; read-out: GI50
  GI50: 1.8 µM
[12]; [19]
  CC50: > 100 µM
[12]; read-out: TGI
  TGI: 10.5 µM
[12]; read-out: pGI50 (converted)
  GI50: 1.82 µM
[12]; [20]
  CC50: > 100 µM
[12]; read-out: pTGI (converted)
  TGI: 10.5 µM
[13]
  growth at 10 µM: -11.9%
[14]
  growth at 10 µM: -67%
[15]
  growth at 100 µM: -58%
[16]; read-out: GI50
  GI50: 2.19 µM
[16]; [19]
  CC50: > 100 µM
[16]; read-out: TGI
  TGI: 4.8 µM
[16]; read-out: pGI50 (converted)
  GI50: 2.19 µM
[16]; [20]
  CC50: > 100 µM
[16]; read-out: pTGI (converted)
  TGI: 4.79 µM
EKVX
  growth at 0.01 µM: 93%
[17]
  growth at 0.01 µM: 98%
[18]
  growth at 1 µM: 90%

— ChEMBL document CHEMBL3808334, “Synthesis and in vitro evaluation of novel triazine analogues as anticancer agents and their interaction studies with bovine serum albumin” (Eur J Med Chem, 2016)
